A selection: hits, their analogues and other compounds. The true share with any hit is near 4.3%.
ALR H2O2 inh: inhibitors of human sulfhydryl oxidase ALR; inhibition, % (test concentration not listed); P55789; 3.8% of 290,000 active; purified ALR, DTT oxidation, H2O2 HRP-luminol luminescence;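 active = mean replicate inhibition above about 79%, with every replicate also reaching it, limit read from the data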
CAL PDZ FP-1: blocks peptide binding to the human CAL PDZ domain. 0.92% of 300,000 active. purified CAL PDZ, TMR-peptide fluorescence polarization, 1 h. inhibition, % at 24.9 µM;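 active = mean inhibition of at least 30% with at least half of replicates also reaching 30%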
Dyrk1A ADPGlo: inhibitors of rat Dyrk1A kinase. Q63470. inhibition, % at 12.5 µM. ADP-Glo luminescence, NFATc1 peptide. AID 504441. 0.43% of 310,000 active; in the data active = inhibition above about 50%
Rtt109 Vps75: blocks Candida albicans Rtt109/Vps75 acetyltransferase activity; Q5AAJ8; purified Rtt109/Vps75, ThioGlo CoA-SH fluorescence, 4 h; inhibition, % at 34.9 µM; 0.16% of 330,000 active;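 active = inhibition of at least 50% in every replicate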
Target sequence (Q5AAJ8 whole entry, looked up): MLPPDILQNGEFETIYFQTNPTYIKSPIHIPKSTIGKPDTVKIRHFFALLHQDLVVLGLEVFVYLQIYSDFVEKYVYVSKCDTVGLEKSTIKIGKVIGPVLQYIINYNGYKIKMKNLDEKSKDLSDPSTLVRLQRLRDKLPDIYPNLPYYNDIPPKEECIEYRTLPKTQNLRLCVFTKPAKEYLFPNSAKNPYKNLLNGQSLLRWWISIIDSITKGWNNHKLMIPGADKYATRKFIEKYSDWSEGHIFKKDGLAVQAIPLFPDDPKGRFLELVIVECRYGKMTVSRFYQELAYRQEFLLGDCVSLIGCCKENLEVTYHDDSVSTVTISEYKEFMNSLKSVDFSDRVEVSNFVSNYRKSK
CAL PDZ FP-2: inhibitors of human CAL PDZ peptide binding. Q9HD26. purified CAL PDZ, TMR-peptide fluorescence polarization, 1 h. inhibition, % at 20 µM. 0.02% of 330,000 active. AID 504414;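 active = highest replicate inhibition of at least 40%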
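Material: tagged CAL PDZ domain; buffer or medium: 25 mM sodium phosphate pH 7.4, 150 mM NaCl, TCEP, IgG, Thesit; compound dosing: single point, 20 µM; schedule: 1 h incubation at room temperature before polarization reading; measured by: FP readout, S and P plane fluorescence; read-out basis: percent inhibition from loss of millipolarization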
Numbers stand for hits; – = inactive; · = no result shown.

SMILES | ALR H2O2 inh | CAL PDZ FP-1 | Dyrk1A ADPGlo | Rtt109 Vps75 | CAL PDZ FP-2
Cc1ccc(S(=O)(=O)CCC(=O)OCC(=O)c2cc(C)ccc2C)cc1 | – | – | – | – | –
CS(=O)(=O)c1ccc2nc(NC(=O)C3CCCO3)sc2c1 (centres undefined) | – | – | · | – | –
O=c1nc2ccccc2c(NS(=O)(=O)c2ccccc2)n1-c1ccccc1 | – | 35.6 | – | – | –
Cc1nc2ccccc2n1CC(=O)NC1CCCC1 | – | – | – | 51 | –
CC(C)NCc1c(O)c(Br)cc2oc3c(c12)CCCC3 | · | – | – | – | –
COc1ccc(C(N)CCc2ccco2)cc1 (centres undefined) | 99 | – | – | – | –
O=C1NC(=S)SC1=Cc1ccc(Cl)cc1 | · | · | · | – | –
CCOC(=O)c1ccc(NC(=O)CSc2nncn2-c2cccnc2)cc1 | – | – | – | – | –
Cn1c(-c2ccc3c(c2)OCO3)cnc1NCc1cccc(O)c1 | 88 | – | – | – | –
CN1c2cccc3cccc(c23)N(C)C1(C)C | 87 | – | – | – | –
Cc1onc(-c2ccccc2Cl)c1C(=O)NCc1ccccn1 | – | · | – | – | –
COc1ccc(C2=NN(C(=O)CCC(=O)O)C(c3ccc(Br)cc3)C2)cc1 (centres undefined) | – | – | – | – | –
NC1=NC(=O)C(=Cc2ccccc2)S1 | · | – | – | – | –
CCn1c(-c2cc(Cl)ccc2OC)n[nH]c1=S | 92 | · | – | – | –
Cc1ccc(CNC(=O)CN(c2ccc(C(C)C)cc2)S(=O)(=O)c2c(C)noc2C)cc1 | – | – | – | – | –
Nc1ccc2nc(CCCO)[nH]c2c1 | 99.1 | – | – | – | –
COc1cc(CN2CCNC(=O)C2CC(=O)NCc2csc(C(C)C)n2)cc(OC)c1 (centres undefined) | – | – | – | – | –
COc1ccc(N2CCN(C(=O)Cc3cccs3)CC2)cc1 | 97 | – | – | – | –
O=C(Cn1ccnc1)c1ccc(O)c(O)c1 | 90 | – | – | – | –
O=C1CC(C(=O)Nc2ccc(F)cc2)S/C(=N\N=C\c2ccco2)N1 (centres undefined) | 96 | – | – | – | –
O=C(Nc1ccccc1OC(F)F)C1CC(=O)N(Cc2ccccc2)C1 (centres undefined) | – | – | – | – | –
CCCCn1c(SCC(=O)NC2CCS(=O)(=O)C2)nc2cc(S(N)(=O)=O)ccc21 (centres undefined) | – | – | – | – | –
C/C(=N\Nc1ccccn1)c1cccs1 | 99 | – | – | – | –
Cc1ccc(C)c(NC(=S)N2CCN(CCO)CC2)c1 | – | – | – | – | –
Cc1ccc(C(=O)Nc2ccc(N3CCN(C(=O)c4cccs4)CC3)cc2)c(Cl)c1 | – | – | – | – | –
SMILES | ALR H2O2 inh | CAL PDZ FP-1 | Dyrk1A ADPGlo | Rtt109 Vps75 | CAL PDZ FP-2
O=C1Nc2ccccc2Nc2ncccc21 | · | – | – | – | –
CCn1c(N)c(C(=O)NCC2CCCO2)sc1=S (centres undefined) | 99 | – | – | – | ·
CN1CCN(c2c(/C=N/O)c3ccccc3n2C)CC1 | 93 | – | – | · | –
CCN(CC)S(=O)(=O)c1ccc(N2CCOCC2)c(NC(=O)C2CCCC2)c1 | – | – | – | – | –
COCCCNC(=O)c1ccccc1Oc1ccccc1 | 98 | – | – | – | –
COc1ccc(N2CCN(C(=O)NCc3cccc(OC)c3)CC2)cc1 | – | – | – | – | –
Fc1ccc(-c2ccnc(=S)[nH]2)cc1 | 99 | – | – | – | –
COC(=O)c1ccc(CSc2nc3ccccc3c(=O)n2CC(C)C)o1 | – | – | – | – | –
CCOc1ccc(Cn2c(=O)sc3ccccc32)cc1 | – | – | – | – | –
Cc1ccc(C(=O)CSc2n[nH]c(-c3ccco3)n2)cc1C | 97 | · | – | – | –
COCc1cc(C)c(C#N)c(=S)[nH]1 | – | · | – | 79.6 | –
C=CCC(C#Cc1ccccc1)N(C)C (centres undefined) | – | 86.6 | – | – | –
O=C(Oc1cccc(C(=S)N2CCOCC2)c1)c1cc([N+](=O)[O-])cc([N+](=O)[O-])c1 | – | – | – | – | –
Clc1ccc(C=NN2CCCCCC2)cc1Cl | · | – | – | – | –

High-throughput results deposited in PubChem BioAssay by Broad Institute.
